Measured values as given in ChEMBL document CHEMBL2417457, “Octahydropyrrolo[3,4-c]pyrrole negative allosteric modulators of mGlu1” (Bioorg Med Chem Lett, 2013).
Activity calls are given as the source filed them. The rule behind the calls is not given here.

Legend:
[1] = target: T1, Metabotropic glutamate receptor 1 (Homo sapiens, UniProt Q13255); experiment: Negative allosteric modulation of human mGlu1 receptor expressed in HEK293A TREx cells assessed as calcium flux at 30 uM after 45 mins relative to glutamate; assay type: functional, cell-based; settings: HEK293-A
Summary of the method: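 Tetracycline-induced HEK293A TREx cells expressing human mGlu1 were loaded with Fluo-4 for Ca2+ flux. Test compound was given at 30 μM. Response amplitude is expressed as a percentage of the maximal response to 100 μM glutamate, averaged over n ≥ 3.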
Target sequence in this assay (Q13255 19-1194 limits assumed): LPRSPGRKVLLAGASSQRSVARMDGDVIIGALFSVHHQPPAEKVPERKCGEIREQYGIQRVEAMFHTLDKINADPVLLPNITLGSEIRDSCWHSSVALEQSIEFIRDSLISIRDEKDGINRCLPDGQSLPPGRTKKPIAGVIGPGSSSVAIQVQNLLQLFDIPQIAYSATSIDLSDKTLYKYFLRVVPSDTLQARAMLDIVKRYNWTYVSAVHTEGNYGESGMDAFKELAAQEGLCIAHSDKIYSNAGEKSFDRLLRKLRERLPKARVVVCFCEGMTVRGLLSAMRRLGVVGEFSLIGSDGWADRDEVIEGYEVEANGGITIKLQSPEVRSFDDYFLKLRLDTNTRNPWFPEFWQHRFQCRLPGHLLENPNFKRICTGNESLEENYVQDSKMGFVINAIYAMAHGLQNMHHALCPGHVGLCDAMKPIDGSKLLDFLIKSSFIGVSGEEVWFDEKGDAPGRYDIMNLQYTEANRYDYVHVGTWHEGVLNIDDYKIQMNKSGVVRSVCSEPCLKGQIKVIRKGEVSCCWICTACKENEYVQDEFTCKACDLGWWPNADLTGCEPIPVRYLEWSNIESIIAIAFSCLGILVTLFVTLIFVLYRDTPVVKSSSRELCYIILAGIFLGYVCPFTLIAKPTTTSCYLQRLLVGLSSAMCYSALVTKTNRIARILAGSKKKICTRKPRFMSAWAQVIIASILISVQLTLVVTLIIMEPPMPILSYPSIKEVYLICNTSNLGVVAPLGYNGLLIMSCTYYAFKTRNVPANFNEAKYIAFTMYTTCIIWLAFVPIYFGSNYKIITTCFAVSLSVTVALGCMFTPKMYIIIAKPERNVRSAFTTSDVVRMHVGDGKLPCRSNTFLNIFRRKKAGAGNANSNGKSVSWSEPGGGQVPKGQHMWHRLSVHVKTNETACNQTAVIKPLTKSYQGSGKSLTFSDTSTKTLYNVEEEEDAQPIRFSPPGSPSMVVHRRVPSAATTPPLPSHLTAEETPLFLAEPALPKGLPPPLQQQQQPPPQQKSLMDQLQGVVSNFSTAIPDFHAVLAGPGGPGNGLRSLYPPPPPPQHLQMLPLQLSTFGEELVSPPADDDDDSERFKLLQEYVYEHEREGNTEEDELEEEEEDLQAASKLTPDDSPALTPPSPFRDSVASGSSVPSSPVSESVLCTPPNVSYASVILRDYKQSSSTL

[2] = target: T1, Metabotropic glutamate receptor 1; experiment: Negative allosteric modulation of human mGlu1 receptor expressed in HEK293A TREx cells assessed as calcium flux after 45 mins; assay type: functional, cell-based, HEK293-A
Summary of the method: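 HEK293A TREx cells stably expressing human mGlu1 were induced overnight with 50 ng/mL tetracycline at 37 °C. Ten-point 1:3 compound series were added for 2.3 min, then an EC20 of glutamate, then an EC80 of glutamate 1.9 min later. Ca2+ flux was read for 1.7 min. Values are the average of n ≥ 3.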
Target sequence in this assay (Q13255 whole entry): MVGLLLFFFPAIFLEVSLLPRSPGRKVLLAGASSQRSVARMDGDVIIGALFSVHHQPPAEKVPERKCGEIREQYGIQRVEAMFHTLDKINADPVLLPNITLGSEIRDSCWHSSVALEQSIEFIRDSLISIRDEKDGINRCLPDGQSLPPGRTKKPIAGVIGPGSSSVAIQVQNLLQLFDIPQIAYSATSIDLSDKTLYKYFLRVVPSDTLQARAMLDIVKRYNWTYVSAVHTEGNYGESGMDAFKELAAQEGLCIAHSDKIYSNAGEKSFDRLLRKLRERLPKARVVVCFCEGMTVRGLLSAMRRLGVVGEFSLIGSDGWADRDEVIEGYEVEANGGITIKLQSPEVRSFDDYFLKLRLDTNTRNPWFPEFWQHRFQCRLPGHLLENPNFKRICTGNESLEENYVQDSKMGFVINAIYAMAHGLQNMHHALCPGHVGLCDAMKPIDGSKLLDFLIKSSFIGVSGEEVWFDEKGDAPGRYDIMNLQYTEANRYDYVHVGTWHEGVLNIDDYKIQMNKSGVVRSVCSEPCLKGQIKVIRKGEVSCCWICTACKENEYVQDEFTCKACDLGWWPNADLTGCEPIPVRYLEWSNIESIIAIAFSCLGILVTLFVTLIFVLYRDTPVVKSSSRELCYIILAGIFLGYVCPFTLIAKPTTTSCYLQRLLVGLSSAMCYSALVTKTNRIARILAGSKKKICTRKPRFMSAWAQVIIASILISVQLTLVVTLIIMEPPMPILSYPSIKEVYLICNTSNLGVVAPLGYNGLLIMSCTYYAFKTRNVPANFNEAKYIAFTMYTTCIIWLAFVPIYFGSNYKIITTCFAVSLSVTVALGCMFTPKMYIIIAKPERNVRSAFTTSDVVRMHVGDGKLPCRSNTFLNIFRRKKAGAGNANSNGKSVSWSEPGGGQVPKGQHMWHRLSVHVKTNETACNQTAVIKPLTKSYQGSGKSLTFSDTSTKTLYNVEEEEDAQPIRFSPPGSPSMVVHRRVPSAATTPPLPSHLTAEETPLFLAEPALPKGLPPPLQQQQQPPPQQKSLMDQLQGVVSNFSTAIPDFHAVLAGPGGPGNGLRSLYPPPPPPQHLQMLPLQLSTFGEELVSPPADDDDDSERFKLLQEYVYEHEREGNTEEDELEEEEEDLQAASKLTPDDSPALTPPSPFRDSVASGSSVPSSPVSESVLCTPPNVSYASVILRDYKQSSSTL

Plasma = experiment: Fraction unbound in rat plasma; assay type: ADME, cell-free
Summary of the method: (§1)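 Unbound fraction was determined by equilibrium dialysis against rat plasma or rat brain homogenate.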

[3] = target: Metabotropic glutamate receptor 3 (Homo sapiens) (UniProt Q14832); experiment: Negative allosteric modulation of mGlu3 receptor (unknown origin) by cell based assay
Summary of the method: (§2)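 Selectivity against other mGlu subtypes was tested in cell-based functional assays with compound at 10 μM.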

Cytochrome P450 2C9 = Cytochrome P450 2C9 (Homo sapiens, UniProt P11712); experiment: Inhibition of CYP2C9 in human liver microsomes in presence of NADPH; assay type: ADME, Microsome
Cytochrome P450 3A4 = Cytochrome P450 3A4 (Homo sapiens, UniProt P08684); experiment: Inhibition of CYP3A4 in human liver microsomes in presence of NADPH; assay type: ADME, Microsome
Cytochrome P450 1A2 = target: T2, Cytochrome P450 1A2 (Homo sapiens, UniProt P05177); experiment: Inhibition of CYP1A2 in human liver microsomes in presence of NADPH; assay type: ADME, Microsome
T2 sequence (P05177 whole entry): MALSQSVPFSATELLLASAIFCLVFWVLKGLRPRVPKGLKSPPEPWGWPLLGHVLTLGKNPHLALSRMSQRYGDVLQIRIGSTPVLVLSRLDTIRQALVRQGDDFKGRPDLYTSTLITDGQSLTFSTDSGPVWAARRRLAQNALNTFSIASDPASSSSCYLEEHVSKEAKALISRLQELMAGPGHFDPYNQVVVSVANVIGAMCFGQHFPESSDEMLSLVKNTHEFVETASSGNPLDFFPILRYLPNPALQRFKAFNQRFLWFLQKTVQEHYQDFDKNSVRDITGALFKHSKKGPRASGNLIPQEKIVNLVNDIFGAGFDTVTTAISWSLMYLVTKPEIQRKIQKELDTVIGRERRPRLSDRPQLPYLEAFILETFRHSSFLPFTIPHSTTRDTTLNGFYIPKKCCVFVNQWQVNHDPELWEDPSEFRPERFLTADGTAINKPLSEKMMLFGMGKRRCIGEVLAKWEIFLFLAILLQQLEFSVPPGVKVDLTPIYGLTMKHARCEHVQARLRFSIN

[4] = target: Metabotropic glutamate receptor 2 (Homo sapiens) (UniProt Q14416); experiment: Negative allosteric modulation of mGlu2 receptor (unknown origin) by cell based assay; summary of the method: as §2
[5] = target: Metabotropic glutamate receptor 5 (Rattus norvegicus, UniProt P31424); experiment: Negative allosteric modulation of mGlu5 receptor (unknown origin) by cell based assay
Brain = experiment: Fraction unbound in rat brain; assay type: ADME, tissue-based; summary of the method: as §1
Cytochrome P450 2D6 = Cytochrome P450 2D6 (Homo sapiens, UniProt P10635); experiment: Inhibition of CYP2D6 in human liver microsomes in presence of NADPH; assay type: ADME, Microsome
[6] = target: Metabotropic glutamate receptor 6 (Homo sapiens) (UniProt O15303); experiment: Negative allosteric modulation of mGlu6 receptor (unknown origin) by cell based assay; summary of the method: as §2
[7] = target: Metabotropic glutamate receptor 8 (Homo sapiens) (UniProt O00222); experiment: Negative allosteric modulation of mGlu8 receptor (unknown origin) by cell based assay; summary of the method: as §2
[8] = target: Metabotropic glutamate receptor 4 (Homo sapiens) (UniProt Q14833); experiment: Negative allosteric modulation of mGlu4 receptor (unknown origin) by cell based assay; summary of the method: as §2
[9] = target: Kappa-type opioid receptor (Homo sapiens) (UniProt P41145); experiment: Binding affinity to human kappa opioid receptor by radioligand binding assay; settings: concentration not given here
Summary of the method: (§3)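 Compound was screened at 10 μM in a commercial radioligand binding panel of 68 GPCRs, ion channels, kinases and transporters.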

[10] = target: Sigma non-opioid intracellular receptor 1 (Homo sapiens) (UniProt Q99720); experiment: Binding affinity to human sigma1 receptor by radioligand binding assay; settings: concentration not given here; summary of the method: as §3
[11] = target: Metabotropic glutamate receptor 5 (Rattus norvegicus) (UniProt P31424); experiment: Negative allosteric modulation of rat mGlu5 receptor at 30 uM relative to glutamate
[12] = target: T3, 5-hydroxytryptamine receptor 3A (Homo sapiens) (UniProt P46098); experiment: Binding affinity to human 5HT3 receptor by radioligand binding assay; settings: concentration not given here; summary of the method: as §3
T3 sequence (whole entry): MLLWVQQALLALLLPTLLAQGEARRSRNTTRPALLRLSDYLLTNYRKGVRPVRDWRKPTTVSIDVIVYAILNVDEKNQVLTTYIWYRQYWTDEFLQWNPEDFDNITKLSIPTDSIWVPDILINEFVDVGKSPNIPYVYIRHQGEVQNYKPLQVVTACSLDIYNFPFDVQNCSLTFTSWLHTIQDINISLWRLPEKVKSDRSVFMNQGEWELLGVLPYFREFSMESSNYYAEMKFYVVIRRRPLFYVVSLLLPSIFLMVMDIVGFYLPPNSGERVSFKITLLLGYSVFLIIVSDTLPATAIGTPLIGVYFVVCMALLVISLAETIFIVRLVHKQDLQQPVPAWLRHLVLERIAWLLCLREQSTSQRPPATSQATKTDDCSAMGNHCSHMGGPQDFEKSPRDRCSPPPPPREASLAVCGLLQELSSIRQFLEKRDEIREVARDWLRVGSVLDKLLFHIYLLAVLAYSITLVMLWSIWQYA

Rattus norvegicus = organism: Rattus norvegicus; experiment: Binding affinity to rat sodium channel site 2 by radioligand binding assay; settings: concentration not given here; summary of the method: as §3
[13] = target: T1, Metabotropic glutamate receptor 1; experiment: Negative allosteric modulation of human mGlu1 receptor up to 30 uM
Target sequence in this assay (Q13255 whole entry, looked up): as the sequence (Q13255 whole entry) above

Sequence of Cytochrome P450 2C9 (P11712 whole entry): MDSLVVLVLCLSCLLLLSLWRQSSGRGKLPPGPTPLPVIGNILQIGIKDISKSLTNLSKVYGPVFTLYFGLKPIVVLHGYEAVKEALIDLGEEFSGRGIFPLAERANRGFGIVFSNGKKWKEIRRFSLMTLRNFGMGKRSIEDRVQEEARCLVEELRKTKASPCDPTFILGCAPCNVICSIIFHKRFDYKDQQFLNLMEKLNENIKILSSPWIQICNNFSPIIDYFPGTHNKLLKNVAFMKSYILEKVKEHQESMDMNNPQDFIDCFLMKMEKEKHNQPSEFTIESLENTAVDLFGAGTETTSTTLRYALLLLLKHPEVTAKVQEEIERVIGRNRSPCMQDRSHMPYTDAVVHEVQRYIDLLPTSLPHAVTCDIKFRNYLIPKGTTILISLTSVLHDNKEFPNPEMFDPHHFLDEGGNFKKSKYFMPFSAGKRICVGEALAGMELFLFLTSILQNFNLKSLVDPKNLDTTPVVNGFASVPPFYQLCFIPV
Sequence of Cytochrome P450 2D6 (P10635 whole entry): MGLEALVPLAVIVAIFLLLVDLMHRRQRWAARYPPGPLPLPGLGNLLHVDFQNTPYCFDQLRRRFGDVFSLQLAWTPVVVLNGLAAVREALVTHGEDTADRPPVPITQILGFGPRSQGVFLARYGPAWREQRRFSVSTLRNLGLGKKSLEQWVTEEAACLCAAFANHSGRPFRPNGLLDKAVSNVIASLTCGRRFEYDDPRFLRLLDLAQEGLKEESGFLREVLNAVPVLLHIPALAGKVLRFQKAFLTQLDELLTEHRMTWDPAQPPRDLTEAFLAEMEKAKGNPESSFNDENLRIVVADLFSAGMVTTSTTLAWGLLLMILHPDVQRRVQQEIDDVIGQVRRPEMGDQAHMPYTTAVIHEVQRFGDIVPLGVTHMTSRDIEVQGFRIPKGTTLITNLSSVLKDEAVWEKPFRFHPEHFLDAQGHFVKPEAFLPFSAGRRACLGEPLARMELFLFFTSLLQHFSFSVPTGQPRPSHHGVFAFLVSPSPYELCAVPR
Sequence of Cytochrome P450 3A4 (P08684 whole entry): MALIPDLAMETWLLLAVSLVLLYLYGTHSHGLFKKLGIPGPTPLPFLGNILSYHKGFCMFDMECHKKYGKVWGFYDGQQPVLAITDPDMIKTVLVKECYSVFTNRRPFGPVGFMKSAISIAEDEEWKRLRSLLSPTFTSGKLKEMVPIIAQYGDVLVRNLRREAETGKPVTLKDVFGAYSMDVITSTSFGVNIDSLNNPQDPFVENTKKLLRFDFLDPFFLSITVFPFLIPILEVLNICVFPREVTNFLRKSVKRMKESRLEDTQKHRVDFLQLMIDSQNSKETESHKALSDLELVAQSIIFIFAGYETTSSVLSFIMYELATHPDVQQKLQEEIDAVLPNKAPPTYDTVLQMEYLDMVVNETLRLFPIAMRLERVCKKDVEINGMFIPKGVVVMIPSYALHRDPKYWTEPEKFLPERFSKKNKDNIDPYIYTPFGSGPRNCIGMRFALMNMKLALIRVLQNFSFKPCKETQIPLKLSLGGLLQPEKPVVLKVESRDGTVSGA
Sequence of Metabotropic glutamate receptor 4 (Homo sapiens) (Q14833 whole entry): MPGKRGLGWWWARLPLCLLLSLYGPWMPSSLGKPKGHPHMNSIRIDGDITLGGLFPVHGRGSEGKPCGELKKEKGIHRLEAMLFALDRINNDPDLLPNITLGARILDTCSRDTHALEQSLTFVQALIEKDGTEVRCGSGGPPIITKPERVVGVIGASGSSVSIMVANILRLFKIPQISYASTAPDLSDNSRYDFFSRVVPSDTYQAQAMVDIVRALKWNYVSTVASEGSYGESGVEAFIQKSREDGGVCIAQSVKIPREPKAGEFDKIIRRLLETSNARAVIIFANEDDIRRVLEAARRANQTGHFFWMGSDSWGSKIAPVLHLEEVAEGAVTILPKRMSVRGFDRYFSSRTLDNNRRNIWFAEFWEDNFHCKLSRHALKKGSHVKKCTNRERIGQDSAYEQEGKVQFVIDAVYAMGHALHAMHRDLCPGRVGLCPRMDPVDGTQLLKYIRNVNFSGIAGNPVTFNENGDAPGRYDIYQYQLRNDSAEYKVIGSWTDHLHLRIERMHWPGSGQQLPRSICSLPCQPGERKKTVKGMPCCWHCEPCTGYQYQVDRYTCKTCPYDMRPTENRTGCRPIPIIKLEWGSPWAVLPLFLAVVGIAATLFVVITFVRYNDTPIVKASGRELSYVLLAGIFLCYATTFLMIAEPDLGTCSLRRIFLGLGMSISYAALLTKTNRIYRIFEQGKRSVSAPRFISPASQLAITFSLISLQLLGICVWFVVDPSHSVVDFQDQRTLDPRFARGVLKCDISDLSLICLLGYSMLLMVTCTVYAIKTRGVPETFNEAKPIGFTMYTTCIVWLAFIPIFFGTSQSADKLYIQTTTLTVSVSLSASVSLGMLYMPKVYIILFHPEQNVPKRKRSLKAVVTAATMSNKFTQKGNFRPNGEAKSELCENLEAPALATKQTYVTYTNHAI
Sequence of Sigma non-opioid intracellular receptor 1 (Homo sapiens) (Q99720 whole entry): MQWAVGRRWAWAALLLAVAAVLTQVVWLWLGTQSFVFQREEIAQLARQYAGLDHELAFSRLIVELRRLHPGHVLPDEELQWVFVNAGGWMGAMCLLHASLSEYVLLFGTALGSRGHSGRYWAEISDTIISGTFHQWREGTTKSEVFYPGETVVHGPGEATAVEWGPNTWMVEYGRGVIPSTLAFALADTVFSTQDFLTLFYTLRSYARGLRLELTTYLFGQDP

| SMILES | %max [1] [%] | IC50 [2] [µM] | other results |
| --- | --- | --- | --- |
| CC(C)(C)[C@H]1CC[C@H](C(=O)N2C[C@H]3CN(c4ccccn4)C[C@H]3C2)CC1 | 29.2 | > 10 | – |
| CC1(C(=O)N2C[C@@H]3CN(c4ccccn4)C[C@@H]3C2)CCCCC1 | 9.3 | 5.14 | – |
| O=C(N1CCC2(CCCC2)CC1)N1C[C@@H]2CN(c3ccccn3)C[C@@H]2C1 | 0.7 | 0.769 | – |
| CC1(C)[C@@H]2CN(C(=O)N3C[C@@H]4CN(c5ccccn5)C[C@@H]4C3)C[C@@H]21 | -7.5 | 11.9 | – |
| N#Cc1ccccc1N1C[C@H]2CN(C(=O)C34CC5CC(CC(C5)C3)C4)C[C@H]2C1 | 6.9 | 0.185 | Fu (Plasma): 1.4% |
| O=C(N1CCCCCCC1)N1C[C@@H]2CN(c3ccccn3)C[C@@H]2C1 | 23.2 | > 10 | – |
| N#Cc1cccnc1N1C[C@H]2CN(C(=O)C34CC5CC(CC(C5)C3)C4)C[C@H]2C1 | 12.2 | – | – |
| O=C(N1C[C@@H]2CN(c3ccccn3)C[C@@H]2C1)N1CCC2(CCCC2)C1 | -0.1 | 0.297 | Fu (Plasma): 9%; Activity [3]: inactive; IC50 (Cytochrome P450 2C9): > 30 µM; IC50 (Cytochrome P450 3A4): > 30 µM; IC50 (Cytochrome P450 1A2): > 30 µM; Activity [4]: inactive; IC50 [5]: > 10 µM; Fu (Brain): 5.1%; IC50 (Cytochrome P450 2D6): > 30 µM; Activity [6]: Active; Activity [7]: Active; Activity [8]: inactive |
| O=C(N1CCC2(CCCCC2)CC1)N1C[C@@H]2CN(c3ccccn3)C[C@@H]2C1 | 1.5 | 0.364 | Fu (Plasma): 1.5% |
| O=C(N1CC2CCC(C2)C1)N1C[C@@H]2CN(c3ccccn3)C[C@@H]2C1 | -5.8 | – | – |
| N#Cc1ccncc1N1C[C@H]2CN(C(=O)C34CC5CC(CC(C5)C3)C4)C[C@H]2C1 | 0.1 | 0.833 | – |
| O=C(N1C[C@@H]2CN(c3ncccc3F)C[C@@H]2C1)C12CC3CC(CC(C3)C1)C2 | 2.1 | 1 | – |
| C[C@H]1CC[C@H](C(=O)N2C[C@H]3CN(c4ccccn4)C[C@H]3C2)CC1 | 37.9 | > 10 | – |
| O=C(N1C[C@@H]2CN(c3cnccn3)C[C@@H]2C1)C12CC3CC(CC(C3)C1)C2 | -1.1 | 0.669 | Fu (Plasma): 10.3% |
| CC(C)(C)C(=O)N1C[C@@H]2CN(c3ccccn3)C[C@@H]2C1 | – | > 30 | – |
| O=C(N1C[C@@H]2CN(c3ccncn3)C[C@@H]2C1)C12CC3CC(CC(C3)C1)C2 | 25.5 | > 10 | – |

| SMILES | %max [1] [%] | IC50 [2] [µM] | other results |
| --- | --- | --- | --- |
| O=C(N1CC2CCCC(C2)C1)N1C[C@@H]2CN(c3ccccn3)C[C@@H]2C1 | -1.5 | 1.91 | – |
| N#Cc1cnccc1N1C[C@H]2CN(C(=O)C34CC5CC(CC(C5)C3)C4)C[C@H]2C1 | 36.8 | > 10 | – |
| O=C(N1C[C@@H]2CN(c3cccc(F)n3)C[C@@H]2C1)C12CC3CC(CC(C3)C1)C2 | 2.3 | 0.093 | Fu (Plasma): 1.2% |
| O=C(N1C[C@@H]2CN(c3ncccn3)C[C@@H]2C1)C12CC3CC(CC(C3)C1)C2 | 10.3 | > 10 | – |
| O=C(CC1CCCCC1)N1C[C@@H]2CN(c3ccccn3)C[C@@H]2C1 | 47.6 | > 10 | – |
| O=C(N1C[C@@H]2CN(c3ccccn3)C[C@@H]2C1)C12CC3CC(CC(C3)C1)C2 | 2.2 | 0.085 | Fu (Plasma): 2.9%; inhibition [9]: 60%; Activity [3]: inactive; IC50 (Cytochrome P450 2C9): > 30 µM; inhibition [10]: 95%; IC50 (Cytochrome P450 3A4): 6.2 µM; %max [11]: 1.1%; IC50 (Cytochrome P450 1A2): > 30 µM; Activity [4]: inactive; IC50 [5]: 3.36 µM; inhibition [12]: 90%; Fu (Brain): 2.3%; IC50 (Cytochrome P450 2D6): 24.3 µM; inhibition (Rattus norvegicus): 52%; Activity [8]: inactive |
| O=C(N1C[C@@H]2CN(c3ccc(F)cn3)C[C@@H]2C1)C12CC3CC(CC(C3)C1)C2 | 2.2 | 0.478 | Fu (Plasma): 1.5% |
| N#Cc1ncccc1N1C[C@H]2CN(C(=O)C34CC5CC(CC(C5)C3)C4)C[C@H]2C1 | 1.3 | 0.553 | Fu (Plasma): 4.5% |
| O=C(C1CCCCCC1)N1C[C@@H]2CN(c3ccccn3)C[C@@H]2C1 | 36.5 | > 10 | – |
| O=C(N1C[C@@H]2CN(c3nccs3)C[C@@H]2C1)C12CC3CC(CC(C3)C1)C2 | 56.6 | > 10 | – |
| O=C(CC12CC3CC(CC(C3)C1)C2)N1C[C@@H]2CN(c3ccccn3)C[C@@H]2C1 | 0 | – | – |
| CC(C)(C)CC(=O)N1C[C@@H]2CN(c3ccccn3)C[C@@H]2C1 | – | > 30 | Activity [13]: inactive |
| O=C(N1C[C@@H]2CN(c3ccccn3)C[C@@H]2C1)C12C3C4C5C3C1C5C42 (stereo partly drawn) | 58.7 | > 10 | – |
| C[C@@H]1CN(c2cccnc2C#N)CCN1C(=O)C12CC3CC(CC(C3)C1)C2 | – | – | IC50 (Cytochrome P450 2C9): > 30 µM; IC50 (Cytochrome P450 3A4): 7 µM; IC50 (Cytochrome P450 1A2): > 30 µM; IC50 (Cytochrome P450 2D6): 12.4 µM |
| O=C(C1CCCCC1)N1C[C@@H]2CN(c3ccccn3)C[C@@H]2C1 | 57.7 | > 10 | – |
